Measurements reported in ChEMBL document CHEMBL1144324, “2,3-Dimethoxy-5-methyl-1,4-benzoquinones and 2-methyl-1,4-naphthoquinones: glycation inhibitors with lipid peroxidation activity” (Bioorg Med Chem Lett, 2005).

Tests used:
Assay type in all cases: functional, organism-based; call rule not given here
Bos taurus [1] = species: Bos taurus; assay: Inhibitory concentration against bovine serum albumin glycation was determined
Rattus norvegicus [2] = species: Rattus norvegicus; assay: Inhibitory concentration against lipid peroxidation in rat
In short: (§1)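 TBARS assay in rat brain homogenate (5 mg protein/mL). Compound was preincubated with homogenate 20 min at 37 °C with shaking, then peroxidation was started with 0.02 mM FeCl2 and 0.25 mM ascorbic acid for 30 min at 37 °C. The reaction was stopped with perchloric acid and centrifuged. Supernatant was reacted with 0.5% TBA at 80 °C for 1 h and A532 read against a 1,1,3,3-tetraethoxypropane standard.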

Rattus norvegicus [3] = species: Rattus norvegicus; assay: Inhibitory concentration for lipid peroxidation in rat; in short: as §1
Bos taurus [4] = species: Bos taurus; assay: Inhibitory concentration against bovine serum albumin glycation; Not active from 3.80 nM to 1.00 mM

IC50 (Bos taurus [1]) [µM] | IC50 (Rattus norvegicus [2]) [µM] | IC50 (Rattus norvegicus [3]) [µM] | IC50 (Bos taurus [4]) | Compound
199 | 1.41 | – | – | CC1=C(Cl)C(=O)c2ccccc2C1=O
– | – | 29.2 | – | COC1=C(OC)C(=O)C(C(=O)NCCc2ccccc2)=C(C)C1=O
– | 12.2 | – | – | CC1=CC(=O)c2ccccc2C1=O [MENADIONE]
– | – | – | Not Active | Cc1c(C)c2c(c(C)c1O)CC[C@@](C)(CCC[C@H](C)CCC[C@H](C)CCCC(C)C)O2 [ALPHA-TOCOPHEROL]
218 | 39.4 | – | – | COC1=C(OC)C(=O)C(c2ccccc2)=C(C)C1=O
144 | 1.1 | – | – | CC1=C(Br)C(=O)c2ccccc2C1=O
